Reference: ChEMBL document CHEMBL5214961, “Novel Allosteric Inhibitor-Derived AKT Proteolysis Targeting Chimeras (PROTACs) Enable Potent and Selective AKT Degradation in KRAS/BRAF Mutant Cells” (J Med Chem, 2022)
The source made the active and inactive calls. No cut-off for these calls is given here.

Key:
[1] = molecular target: von Hippel-Lindau disease tumor suppressor/RAC-alpha serine/threonine-protein kinase (Homo sapiens) (UniProt P31749+P40337); experiment: Protac activity at VHL/AKT in human PC-3 cells assessed as reduction in total Akt level at 1 uM incubated for 24 hrs by Western blot analysis; format: cell-based
In short: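 Cells grown in DMEM with 10% FBS at 37 °C, 5% CO2, then exposed to compound at 1 μM for 24 h. Lysates made in 2X urea/SDS sample buffer, run on 4–12% Bis-Tris gels, transferred to PVDF, probed for total AKT overnight at 4 °C; HRP/chemiluminescence detection with β-actin as loading control.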

PC-3 = experiment: Inhibition of colony formation in human PC-3 cells at 0.1 to 10 uM incubated for 2 weeks with media replacement for every 2 days by crystal violet staining based analysis; format: functional, cell-based; settings: dose 0.1-10 µM
In short: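 PC3 cells kept 14 days with compound; compound-containing medium replenished every two days. Viable cells stained with 0.5% crystal violet.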

[2] = molecular target: RAC-gamma serine/threonine-protein kinase (Homo sapiens, UniProt Q9Y243); experiment: Inhibition of AKT3 (unknown origin) preincubated for 20 mins followed by [33P]-ATP addition measured after 120 mins by hotspot kinase assay
[3] = molecular target: RAC-alpha serine/threonine-protein kinase (Homo sapiens, UniProt P31749); experiment: Inhibition of AKT1 (unknown origin) preincubated for 20 mins followed by [33P]-ATP addition measured after 120 mins by hotspot kinase assay
[4] = molecular target: RAC-beta serine/threonine-protein kinase (Homo sapiens, UniProt P31751); experiment: Inhibition of AKT2 (unknown origin) preincubated for 20 mins followed by [33P]-ATP addition measured after 120 mins by hotspot kinase assay
SW-620 = experiment: Antiproliferative activity against human SW620 cells harboring KRAS mutant assessed as inhibition of cell growth incubated for 5 days by IncuCyte live-cell imaging analysis; format: functional, cell-based; settings: SW-620, 120 h

von Hippel-Lindau disease tumor suppressor/RAC-alpha serine/threonine-protein kinase (Homo sapiens), sequence (P31749 whole entry, looked up): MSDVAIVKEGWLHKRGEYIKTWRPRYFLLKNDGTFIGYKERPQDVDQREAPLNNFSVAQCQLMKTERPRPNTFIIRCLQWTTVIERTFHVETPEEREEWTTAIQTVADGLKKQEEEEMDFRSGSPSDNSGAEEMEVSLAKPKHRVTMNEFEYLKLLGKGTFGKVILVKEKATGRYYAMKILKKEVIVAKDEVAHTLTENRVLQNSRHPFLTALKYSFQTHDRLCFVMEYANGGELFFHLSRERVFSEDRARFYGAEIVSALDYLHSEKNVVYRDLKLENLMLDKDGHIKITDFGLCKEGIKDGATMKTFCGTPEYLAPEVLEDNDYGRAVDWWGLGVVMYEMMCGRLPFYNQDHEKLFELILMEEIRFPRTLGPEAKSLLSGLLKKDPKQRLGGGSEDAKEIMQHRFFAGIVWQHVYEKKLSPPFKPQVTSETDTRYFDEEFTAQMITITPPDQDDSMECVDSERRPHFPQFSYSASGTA
von Hippel-Lindau disease tumor suppressor/RAC-alpha serine/threonine-protein kinase (Homo sapiens), sequence (P40337 whole entry, looked up): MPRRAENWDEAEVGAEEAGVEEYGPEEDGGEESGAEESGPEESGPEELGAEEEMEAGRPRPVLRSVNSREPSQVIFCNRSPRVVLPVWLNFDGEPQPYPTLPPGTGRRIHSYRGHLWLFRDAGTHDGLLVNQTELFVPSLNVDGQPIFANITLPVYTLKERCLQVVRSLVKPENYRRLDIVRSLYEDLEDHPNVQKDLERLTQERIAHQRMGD
RAC-beta serine/threonine-protein kinase, sequence (P31751 whole entry): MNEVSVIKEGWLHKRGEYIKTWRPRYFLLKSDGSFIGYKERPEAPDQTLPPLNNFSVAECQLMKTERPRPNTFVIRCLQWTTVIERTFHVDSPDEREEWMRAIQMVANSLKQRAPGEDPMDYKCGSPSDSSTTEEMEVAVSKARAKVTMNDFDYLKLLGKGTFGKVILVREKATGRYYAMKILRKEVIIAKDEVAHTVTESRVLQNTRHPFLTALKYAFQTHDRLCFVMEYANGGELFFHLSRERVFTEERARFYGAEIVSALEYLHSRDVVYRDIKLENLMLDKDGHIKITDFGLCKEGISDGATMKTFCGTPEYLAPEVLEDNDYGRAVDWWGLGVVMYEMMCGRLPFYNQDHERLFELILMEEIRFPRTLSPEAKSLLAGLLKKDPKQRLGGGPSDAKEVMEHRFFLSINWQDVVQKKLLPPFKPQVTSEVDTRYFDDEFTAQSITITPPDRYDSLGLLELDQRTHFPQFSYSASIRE
RAC-alpha serine/threonine-protein kinase, sequence (P31749 whole entry): as the sequence (P31749 whole entry, looked up) above
RAC-gamma serine/threonine-protein kinase, sequence (Q9Y243 whole entry): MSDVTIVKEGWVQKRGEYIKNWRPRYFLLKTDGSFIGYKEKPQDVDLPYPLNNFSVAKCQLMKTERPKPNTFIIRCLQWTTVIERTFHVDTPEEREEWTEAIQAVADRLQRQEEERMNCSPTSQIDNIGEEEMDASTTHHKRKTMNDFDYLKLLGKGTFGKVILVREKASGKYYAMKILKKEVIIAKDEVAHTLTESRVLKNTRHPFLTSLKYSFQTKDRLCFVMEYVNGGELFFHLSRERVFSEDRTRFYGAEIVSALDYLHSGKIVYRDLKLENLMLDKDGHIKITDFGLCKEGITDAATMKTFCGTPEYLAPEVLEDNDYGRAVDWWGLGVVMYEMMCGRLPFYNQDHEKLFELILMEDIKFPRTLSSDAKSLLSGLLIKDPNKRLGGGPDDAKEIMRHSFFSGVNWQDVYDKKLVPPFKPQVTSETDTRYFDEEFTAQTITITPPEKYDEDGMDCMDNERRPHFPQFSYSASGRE

SMILES	Activity [1]	also measured
Cc1ncsc1-c1ccc(CNC(=O)[C@@H]2C[C@@H](O)CN2C(=O)[C@@H](NC(=O)CCCCCCCCCC(=O)NCCc2cccc(-c3ccc4nc(-c5cccnc5N)n(-c5ccc(C6(N)CCC6)cc5)c4n3)c2)C(C)(C)C)cc1	Active	inhibition (PC-3): Active
Cc1ncsc1-c1ccc([C@H](C)NC(=O)[C@H]2C[C@H](O)CN2C(=O)[C@@H](NC(=O)CCCCCCCCCCNC(=O)CCc2cccc(-c3ccc4nc(-c5cccnc5N)n(-c5ccc(C6(N)CCC6)cc5)c4n3)c2)C(C)(C)C)cc1	–	IC50 [2]: 407 nM; IC50 [3]: 684 nM; IC50 [4]: 86 nM
Cc1ncsc1-c1ccc(CNC(=O)[C@@H]2C[C@@H](O)CN2C(=O)[C@@H](NC(=O)CCCCCCCCNC(=O)CCc2cccc(-c3ccc4nc(-c5cccnc5N)n(-c5ccc(C6(N)CCC6)cc5)c4n3)c2)C(C)(C)C)cc1	Active	–
Cc1ncsc1-c1ccc(CNC(=O)[C@@H]2C[C@@H](O)CN2C(=O)[C@@H](NC(=O)CCCCCCCCCNC(=O)CCc2cccc(-c3ccc4nc(-c5cccnc5N)n(-c5ccc(C6(N)CCC6)cc5)c4n3)c2)C(C)(C)C)cc1	Active	–
Cc1ncsc1-c1ccc(CNC(=O)[C@@H]2C[C@@H](O)CN2C(=O)[C@@H](NC(=O)COCCOCCOCCOCCOCC(=O)NCCc2cccc(-c3ccc4nc(-c5cccnc5N)n(-c5ccc(C6(N)CCC6)cc5)c4n3)c2)C(C)(C)C)cc1	Active	–
Cc1ncsc1-c1ccc(CNC(=O)[C@@H]2C[C@@H](O)CN2C(=O)[C@@H](NC(=O)CCCCCCCCCCNC(=O)CCc2cccc(-c3ccc4nc(-c5cccnc5N)n(-c5ccc(C6(N)CCC6)cc5)c4n3)c2)C(C)(C)C)cc1	Active	inhibition (PC-3): Active
Cc1ncsc1-c1ccc(CNC(=O)[C@@H]2C[C@@H](O)CN2C(=O)[C@@H](NC(=O)CCCCCCCC(=O)NCCc2cccc(-c3ccc4nc(-c5cccnc5N)n(-c5ccc(C6(N)CCC6)cc5)c4n3)c2)C(C)(C)C)cc1	Active	–
Cc1ncsc1-c1ccc(CNC(=O)[C@@H]2C[C@@H](O)CN2C(=O)[C@@H](NC(=O)COCCOCCNC(=O)CCc2cccc(-c3ccc4nc(-c5cccnc5N)n(-c5ccc(C6(N)CCC6)cc5)c4n3)c2)C(C)(C)C)cc1	Active	–
Cc1ncsc1-c1ccc(CNC(=O)[C@@H]2C[C@@H](O)CN2C(=O)[C@@H](NC(=O)COCCOCCOCCNC(=O)CCc2cccc(-c3ccc4nc(-c5cccnc5N)n(-c5ccc(C6(N)CCC6)cc5)c4n3)c2)C(C)(C)C)cc1	Active	–
Cc1ncsc1-c1ccc(CNC(=O)[C@@H]2C[C@@H](O)CN2C(=O)[C@@H](NC(=O)CCOCCOCCNC(=O)CCc2cccc(-c3ccc4nc(-c5cccnc5N)n(-c5ccc(C6(N)CCC6)cc5)c4n3)c2)C(C)(C)C)cc1	Active	–
Cc1ncsc1-c1ccc(CNC(=O)[C@@H]2C[C@@H](O)CN2C(=O)[C@@H](NC(=O)COCC(=O)NCCc2cccc(-c3ccc4nc(-c5cccnc5N)n(-c5ccc(C6(N)CCC6)cc5)c4n3)c2)C(C)(C)C)cc1	Active	–
Cc1ncsc1-c1ccc(CNC(=O)[C@@H]2C[C@@H](O)CN2C(=O)[C@@H](NC(=O)CCOCCC(=O)NCCc2cccc(-c3ccc4nc(-c5cccnc5N)n(-c5ccc(C6(N)CCC6)cc5)c4n3)c2)C(C)(C)C)cc1	Active	–
Cc1ncsc1-c1ccc(CNC(=O)[C@@H]2C[C@@H](O)CN2C(=O)[C@@H](NC(=O)COCCNC(=O)CCc2cccc(-c3ccc4nc(-c5cccnc5N)n(-c5ccc(C6(N)CCC6)cc5)c4n3)c2)C(C)(C)C)cc1	Active	–
Cc1ncsc1-c1ccc(CNC(=O)[C@@H]2C[C@@H](O)CN2C(=O)[C@@H](NC(=O)CCOCCOCCOCCOCCOCCC(=O)NCCc2cccc(-c3ccc4nc(-c5cccnc5N)n(-c5ccc(C6(N)CCC6)cc5)c4n3)c2)C(C)(C)C)cc1	Active	–
Cc1ncsc1-c1ccc(CNC(=O)[C@@H]2C[C@@H](O)CN2C(=O)[C@@H](NC(=O)CCCCCCCNC(=O)CCc2cccc(-c3ccc4nc(-c5cccnc5N)n(-c5ccc(C6(N)CCC6)cc5)c4n3)c2)C(C)(C)C)cc1	Active	–
Cc1ncsc1-c1ccc(CNC(=O)[C@@H]2C[C@@H](O)CN2C(=O)[C@@H](NC(=O)CCCCCCCCC(=O)NCCc2cccc(-c3ccc4nc(-c5cccnc5N)n(-c5ccc(C6(N)CCC6)cc5)c4n3)c2)C(C)(C)C)cc1	Active	inhibition (PC-3): Active
Cc1ncsc1-c1ccc(CNC(=O)[C@@H]2C[C@@H](O)CN2C(=O)[C@@H](NC(=O)CCOCCNC(=O)CCc2cccc(-c3ccc4nc(-c5cccnc5N)n(-c5ccc(C6(N)CCC6)cc5)c4n3)c2)C(C)(C)C)cc1	Active	–
Cc1ncsc1-c1ccc([C@H](C)NC(=O)[C@H]2C[C@H](OCc3ccccc3)CN2C(=O)[C@@H](NC(=O)CCCCCCCCCCNC(=O)CCc2cccc(-c3ccc4nc(-c5cccnc5N)n(-c5ccc(C6(N)CCC6)cc5)c4n3)c2)C(C)(C)C)cc1	–	IC50 [2]: 1800 nM; IC50 [3]: 1200 nM; IC50 (SW-620): > 10000 nM; IC50 [4]: 558 nM
